Results on 19 molecules are retold here after ChEMBL document CHEMBL1135862, “Bioactive 4-substituted-6-methyl-2-pyrones with promising cytotoxicity against A2780 and K562 cell lines” (Bioorg Med Chem Lett, 2002).

The test system of assay [1] is Staphylococcus aureus. The assay can be described thus: Antimicrobial activity against Staphylococcus aureus after 96h incubation. The format is functional. The essentials:
(§1)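 Agar diffusion on cellulose disks loaded with 200 µg compound each. Bacteria read after 96 h, yeasts after 48 h. Activity is recorded as the radius in mm, or percent, of the inhibition zone. Squalestatin S1 (200 µg/disk) served as control in the yeast assay.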

The subject of assay [2] is Escherichia coli. The assay can be described thus: Antimicrobial activity against Escherichia coli after 96h incubation. The format is functional. In a few lines:
as §1

Another assay relates to K562. The assay can be described thus: Inhibitory concentration in vitro for cytotoxic activity against K 562 human chronic myelogenous leukemia cells. The format is functional, cell-based. In a few lines:
(§2)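 MTT assay in 96-well plates, seeding 400–1000 cells/well. Cells recover 24 h, then drug in medium is added, three wells per dose. Incubate 5 days at 37 °C in 5% CO₂. Add MTT (3 mg/mL) for 3 h, dissolve formazan in DMSO, read at 540 nm minus 620 nm. Percent growth inhibition per dose comes from duplicate experiments, reported as mean and SD; IC50 is derived from these.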

Assay [3] concerns Schizosaccharomyces pombe. The assay can be described thus: (§3) Antimicrobial activity against Schizosaccharomyces pombe after 48 hr incubation. The format is functional. The essentials:
as §1

Assay [4] deals with Bacillus subtilis. Nature of the assay: Antimicrobial activity against Bacillus subtilis after 96 hr incubation. The class given is functional. The arrangement: concentration or dose not given beside the values. The essentials:
as §1

Assay [5] concerns Bacillus subtilis. Nature of the assay: Antimicrobial activity against Bacillus subtilis after 96h incubation. The class given is functional. In a few lines:
as §1

A further assay concerns A2780. The assay can be described thus: Inhibitory concentration in vitro for cytotoxic activity against A 2780 human ovarian carcinoma cells. The format is functional, cell-based. The essentials:
as §2

Assay [6] concerns Escherichia coli. Nature of the assay: Antimicrobial activity against the Escherichia coli after 96 hr incubation. The format is functional. The arrangement: concentration or dose not given beside the values. In a few lines: as §1
Assay [7] deals with Candida albicans. The assay can be described thus: Antimicrobial activity against Candida albicans after 48 hr incubation. The format is functional. In a few lines:
as §1

The subject of a further assay is Saccharomyces cerevisiae. The assay can be described thus: Antimicrobial activity against Saccharomyces cerevisiae after 48 hr incubation. The format is functional. In a few lines: as §1
Assay [8] concerns Staphylococcus aureus. Nature of the assay: The compound was evaluated for anti microbial activity against Staphylococcus aureus after 96 hr incubation. The class given is functional. The arrangement: concentration or dose not given beside the values. The essentials: as §1
Assay [9] has as its system Schizosaccharomyces pombe. Described as §3. The arrangement: concentration or dose not given beside the values. The format is functional. In a few lines:
as §1

The subject of assay [10] is Candida albicans. The assay can be described thus: Anti fungal activity against Candida albicans after 48 hr incubation. The arrangement: concentration or dose not given beside the values. The class given is functional. The essentials: as §1

pIC50: −log10 of the molar value.

For orientation: pIC50 means the negative decadic logarithm of the IC50, by convention in mol/L.

Take `Cc1ccc(-c2cc(C)oc(=O)c2)cc1`: the Inhibition is reported as 0 mm with Staphylococcus aureus [1]; 18 mm with Escherichia coli [2]; 0 mm in assay [3]; 21.6% in the assay with Bacillus subtilis [4]; 19 mm in the assay with Bacillus subtilis [5]; 20.4% in the assay with Escherichia coli [6]. The Inhibition in the assay on Candida albicans [7] and with Saccharomyces cerevisiae was 0 mm throughout. The pIC50 in the assay with K562 and with A2780 was under 4.30 in each case.

Take `Cc1cc(-c2ccccc2)cc(=O)o1`: the Inhibition is recorded as 18 mm in the assay with Staphylococcus aureus [1]; 20 mm in the assay with Escherichia coli [2]; 0 mm in [3]; 20.5% with Bacillus subtilis [4]; 18 mm in the assay with Bacillus subtilis [5]; 22.7% in the assay with Escherichia coli [6]. Further, the Inhibition worked out at 20.5% with Staphylococcus aureus [8], 0 mm in the assay with Candida albicans [7] and 0 mm in the assay with Saccharomyces cerevisiae. The pIC50 in the assay with K562 and in the assay with A2780 was under 4.30 each time.

For `CCCCCCC#Cc1cc(C)oc(=O)c1`, the Inhibition in the assay with Staphylococcus aureus [1] is reported as 18 mm; in the assay on Escherichia coli [2], 17 mm; in [3], 48 mm; in the assay on Bacillus subtilis [4], 19.3%; in the assay on Bacillus subtilis [5], 17 mm; in the assay with Escherichia coli [6] it was 19.3%. Besides, the Inhibition is listed as 20.5% in the assay on Staphylococcus aureus [8], 0 mm in the assay on Candida albicans [7], 0 mm in the assay on Saccharomyces cerevisiae and 54.5% in assay [9]. The pIC50 in the assay on K562 is 4.69; in the assay with A2780, 5.47.

As for `CCCCCCc1cc(C)oc(=O)c1`, the Inhibition came out at 0 mm in the assay on Staphylococcus aureus [1]; 25 mm in the assay with Escherichia coli [2]; 26 mm in assay [3]; 23.9% in the assay on Bacillus subtilis [4]; 21 mm in the assay on Bacillus subtilis [5]; 28.4% in the assay on Escherichia coli [6]. In addition, the Inhibition in the assay on Candida albicans [7] was determined as 11 mm; in the assay with Saccharomyces cerevisiae, 0 mm; in the assay on Candida albicans [10] it was 12.5%; in assay [9] it was 29.5%. Further, the pIC50 in the assay on K562 and with A2780 was under 4.30 in each case.

In the case of `CCCC/C=C/c1cc(C)oc(=O)c1`, the Inhibition in the assay with Staphylococcus aureus [1] is 0 mm; with Escherichia coli [2] it was 18 mm; in [3] it was 40 mm; in the assay with Bacillus subtilis [4] it was 20.5%; with Bacillus subtilis [5], 18 mm; in the assay on Escherichia coli [6], 20.5%. Besides, the Inhibition is reported as 24 mm in the assay on Candida albicans [7], 0 mm in the assay on Saccharomyces cerevisiae, 27.3% with Candida albicans [10] and 45.5% in [9].

As for `Cc1cc(-c2ccc(Cl)cc2)cc(=O)o1`, the Inhibition in the assay with Staphylococcus aureus [1] turned out to be 20 mm; in the assay with Escherichia coli [2] it was 20 mm; in assay [3] it was 0 mm; in the assay with Bacillus subtilis [4], 20.5%; in the assay with Bacillus subtilis [5], 18 mm; in the assay on Escherichia coli [6], 22.7%. Besides, the Inhibition in the assay on Staphylococcus aureus [8] amounted to 22.7%; with Candida albicans [7] it was 0 mm; in the assay with Saccharomyces cerevisiae, 0 mm. Further, the pIC50 with K562 and in the assay on A2780 was under 4.30 each time.

On to `Cc1cc(CCc2ccccc2)cc(=O)o1`, for which the Inhibition in the assay with Staphylococcus aureus [1] turned out to be 0 mm; with Escherichia coli [2], 20 mm; in assay [3], 10 mm; in the assay on Bacillus subtilis [4], 20.5%; in the assay on Bacillus subtilis [5], 18 mm; with Escherichia coli [6], 22.7%. The Inhibition in the assay with Candida albicans [7] came to 0 mm; in the assay with Saccharomyces cerevisiae, 0 mm; in assay [9] it was 11.4%. Further, the pIC50 in the assay on K562 and in the assay with A2780 was under 4.30 in each case.

`Cc1cc(/C=C/c2ccccc2)cc(=O)o1`: the Inhibition in the assay on Staphylococcus aureus [1] was 0 mm; in the assay on Escherichia coli [2], 17 mm; in assay [3], 18 mm; in the assay with Bacillus subtilis [4], 20.5%; with Bacillus subtilis [5] it was 18 mm; in the assay with Escherichia coli [6], 19.3%. The Inhibition is recorded as 0 mm with Candida albicans [7], 0 mm in the assay on Saccharomyces cerevisiae and 20.5% in assay [9]. The pIC50 in the assay on K562 and in the assay with A2780 was under 4.30 in each case.

Take `CCCCCc1cc(C)oc(=O)c1`: the Inhibition in the assay with Staphylococcus aureus [1] was determined as 0 mm; in the assay with Escherichia coli [2], 22 mm; in assay [3] it was 22 mm; with Bacillus subtilis [4] it was 26.1%; with Bacillus subtilis [5], 23 mm; in the assay with Escherichia coli [6] it was 25%. Also, the values for the Inhibition (in the assay with Candida albicans [7]; with Saccharomyces cerevisiae; in [9]) were 0 mm, 0 mm and 25%, respectively. In addition, the negative-log IC50 (pIC50) in the assay with K562 and in the assay on A2780 was under 4.30 in each case.

For the molecule `CCCCC#Cc1cc(C)oc(=O)c1`, the Inhibition worked out at 0 mm in the assay with Staphylococcus aureus [1]; 20 mm with Escherichia coli [2]; 45 mm in assay [3]; 19.3% with Bacillus subtilis [4]; 17 mm in the assay with Bacillus subtilis [5]; 22.7% with Escherichia coli [6]. Also, the Inhibition with Candida albicans [7] was 20 mm; in the assay with Saccharomyces cerevisiae, 0 mm; with Candida albicans [10], 22.7%; in [9], 51.1%. The pIC50 was 4.81 in the assay with K562 and 5.15 in the assay with A2780.

`CCC/C=C/c1cc(C)oc(=O)c1`: the Inhibition in the assay on Staphylococcus aureus [1] came to 20 mm; in the assay with Escherichia coli [2] it was 19 mm; in assay [3], 28 mm; in the assay with Bacillus subtilis [4], 18.2%; in the assay on Bacillus subtilis [5] it was 16 mm; with Escherichia coli [6], 21.6%. Further, the Inhibition in the assay with Staphylococcus aureus [8] turned out to be 22.7%; in the assay on Candida albicans [7] it was 16 mm; in the assay with Saccharomyces cerevisiae it was 0 mm; in the assay on Candida albicans [10] it was 18.2%; in assay [9], 31.8%.

With `CC(=O)Nc1ccc(C#Cc2cc(C)oc(=O)c2)cc1`, the Inhibition in the assay on Staphylococcus aureus [1] came out at 16 mm; in the assay on Escherichia coli [2], 0 mm; in [3], 0 mm; in the assay on Bacillus subtilis [4] it was 6.8%; in the assay on Bacillus subtilis [5] it was 6 mm; in the assay on Staphylococcus aureus [8], 18.2%. The Inhibition in the assay on Candida albicans [7] and in the assay on Saccharomyces cerevisiae was 0 mm in each case.

Take `Cc1cc(C#Cc2ccccc2)cc(=O)o1`: the Inhibition came to 0 mm in the assay with Staphylococcus aureus [1]; 20 mm in the assay with Escherichia coli [2]; 37 mm in assay [3]; 21.6% in the assay on Bacillus subtilis [4]; 19 mm in the assay on Bacillus subtilis [5]; 22.7% with Escherichia coli [6]. In addition, the Inhibition turned out to be 0 mm with Candida albicans [7], 0 mm in the assay with Saccharomyces cerevisiae and 42% in assay [9]. Further, the negative logarithm of the IC50 (pIC50) with K562 is 5.40; in the assay with A2780 it was 5.74.

Regarding `Cc1cc(C#Cc2ccc([N+](=O)[O-])cc2)cc(=O)o1`, the Inhibition in the assay on Staphylococcus aureus [1] amounted to 0 mm; in the assay on Escherichia coli [2], 0 mm; in assay [3], 9 mm; in the assay with Bacillus subtilis [4], 6.8%; in the assay with Bacillus subtilis [5], 6 mm; in the assay with Candida albicans [7], 0 mm. Further, the Inhibition in the assay with Saccharomyces cerevisiae was determined as 0 mm; in [9] it was 10.2%.

With `CCCCc1cc(C)oc(=O)c1`, the Inhibition with Staphylococcus aureus [1] stood at 0 mm; in the assay with Escherichia coli [2], 22 mm; in [3], 0 mm; in the assay with Bacillus subtilis [4], 22.7%; in the assay on Bacillus subtilis [5] it was 20 mm; in the assay with Escherichia coli [6], 25%. Besides, the Inhibition in the assay with Candida albicans [7] and with Saccharomyces cerevisiae was 0 mm throughout. Moreover, the pIC50 with K562 and in the assay with A2780 was under 4.30 in each case.

For `CCOCCc1cc(C)oc(=O)c1`, the negative-log IC50 (pIC50) with K562 and in the assay on A2780 was under 4.30 throughout. Besides, in assay [3], the Inhibition is listed as 0 mm.

In the case of `CCCCCCCCc1cc(C)oc(=O)c1`, the Inhibition came to 18 mm in the assay on Staphylococcus aureus [1]; 22 mm in the assay on Escherichia coli [2]; 30 mm in assay [3]; 21.6% with Bacillus subtilis [4]; 19 mm in the assay on Bacillus subtilis [5]; 25% with Escherichia coli [6]. Further, the Inhibition with Staphylococcus aureus [8] is on record as 20.5%; in the assay on Candida albicans [7], 20 mm; with Saccharomyces cerevisiae it was 0 mm; with Candida albicans [10], 22.7%; in assay [9], 34.1%.

On to `Cc1cc(-c2ccc(C=O)cc2)cc(=O)o1`, for which the Inhibition with Staphylococcus aureus [1] is listed as 18 mm; in the assay on Escherichia coli [2] it was 15 mm; in [3], 14 mm; in the assay with Bacillus subtilis [4] it was 20.5%; with Bacillus subtilis [5] it was 18 mm; in the assay with Escherichia coli [6] it was 17%. The Inhibition in the assay on Staphylococcus aureus [8] worked out at 20.5%; in the assay with Candida albicans [7] it was 0 mm; with Saccharomyces cerevisiae, 0 mm; in assay [9] it was 15.9%. For the same molecule, the pIC50 is 4.59 in the assay with K562 and 4.72 in the assay with A2780.

With `COc1ccc(-c2cc(C)oc(=O)c2)cc1`, the Inhibition in the assay with Staphylococcus aureus [1] amounted to 0 mm; in the assay on Escherichia coli [2], 20 mm; in [3], 20 mm; in the assay with Bacillus subtilis [4], 19.3%; with Bacillus subtilis [5], 17 mm; with Escherichia coli [6] it was 22.7%. Also, the Inhibition in the assay with Candida albicans [7] was found to be 0 mm; in the assay on Saccharomyces cerevisiae, 0 mm; in assay [9] it was 22.7%. The pIC50 in the assay with K562 and in the assay on A2780 was under 4.30 in each case.
